Measurements published in ChEMBL document CHEMBL4049390, “Combination of amino acid/dipeptide with ligustrazine-betulinic acid as antitumor agents” (Eur J Med Chem, 2017).
Active and inactive are the calls of the source. The calls are words filed in the database; no cut-off is given here.

Key:
A549 = assay: Potency index, ratio of cisplatin IC50 to compound IC50 for human A549 cells; format: functional
In short: (§1)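 Ratios were calculated from MTT IC50 values (72 h exposure, A490 read-out, n = 3). Potency index = cisplatin IC50 / compound IC50. Therapeutic index = MDCK IC50 / tumour-line IC50.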

HepG2 [1] = assay: Induction of apoptosis in human HepG2 cells assessed as early apoptotic cells at 4 uM after 72 hrs by Annexin-V-FITC/propidium iodide staining based flow cytometry (reference value: 3.7%); format: functional
HepG2 [2] = assay: Induction of apoptosis in human HepG2 cells assessed as necrotic cells at 3 uM after 72 hrs by Annexin-V-FITC/propidium iodide staining based flow cytometry (reference value: 0.5%); format: functional
HeLa [3] = assay: Potency index, ratio of cisplatin IC50 to compound IC50 for human HeLa cells; format: functional; in short: as §1
HeLa [4] = assay: Antiproliferative activity against human HeLa cells after 72 hrs by MTT assay; format: functional, cell-based
In short: (§2)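 MTT assay. Log-phase cells were seeded at 3×10^3 cells/well and left overnight, then exposed to serial dilutions of compound (DMSO solutions) for 72 h in RPMI 1640 with 10% heat-inactivated FBS at 37 °C, 5% CO2. MTT (5 mg/mL, 20 µL) was added for 4 h at 37 °C and the formazan dissolved in DMSO. A490 was read. % inhibition = (1 − sample OD/control OD)×100; IC50 is the 50% growth-inhibition concentration. Triplicates, n = 3 independent experiments.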

BGC-823 = assay: Antiproliferative activity against human BGC823 cells after 72 hrs by MTT assay; format: functional, cell-based; conditions: BGC-823, 72 h; in short: as §2
HepG2 [5] = assay: Antiproliferative activity against human HepG2 cells after 72 hrs by MTT assay; format: functional, cell-based; conditions: HepG2, 72 h; in short: as §2
HepG2 [6] = assay: Induction of apoptosis in human HepG2 cells assessed as increase in intracellular calcium level by measuring mean fluorescence intensity at 3 uM after 72 hrs by Fluo-3AM dye based flow cytometry (reference value: 1992); format: functional
In short: (§3)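 HepG2 cells at 1×10^5 cells/well were grown 24 h, then treated with compound for 72 h. Cells were harvested, washed in cold PBS and resuspended in HBSS containing 10 µM Fluo-3 AM for 30 min at 37 °C in the dark. Flow cytometry used 488 nm excitation; the read-out was mean fluorescence intensity against an untreated control.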

HepG2 [7] = assay: Induction of apoptosis in human HepG2 cells assessed as late apoptotic cells at 2 uM after 72 hrs by Annexin-V-FITC/propidium iodide staining based flow cytometry (reference value: 2.6%); format: functional
HepG2 [8] = assay: Induction of apoptosis in human HepG2 cells assessed as increase in intracellular calcium level by measuring mean fluorescence intensity after 72 hrs by Fluo-3AM dye based flow cytometry; format: functional, cell-based
In short: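 Intracellular Ca2+: HepG2 cells (1×10^5/well, 6-well) were grown 24 h, then treated at 2, 3 or 4 µM for 72 h. Cells were harvested, washed in cold PBS and resuspended in HBSS with 10 µM Fluo-3AM for 30 min at 37 °C in the dark. Flow cytometry used 488 nm excitation; the read-out is mean fluorescence intensity.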

HepG2 [9] = assay: Induction of apoptosis in human HepG2 cells assessed as necrotic cells at 2 uM after 72 hrs by Annexin-V-FITC/propidium iodide staining based flow cytometry (reference value: 0.5%); format: functional
HepG2 [10] = assay: Induction of apoptosis in human HepG2 cells assessed as disruption of mitochondrial membrane potential by measuring mean fluorescence intensity after 72 hrs by Rh123 staining based flow cytometry; format: functional, cell-based
In short: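 Mitochondrial potential: HepG2 cells (1×10^5/well, 6-well) were grown 24 h, then exposed at 2, 3 or 4 µM for 72 h. Cells were trypsinised, washed in cold PBS and loaded with 10 µg/mL rhodamine 123 for 30 min at 37 °C. After washing, flow cytometry was run (ex 488/em 530 nm); the read-out is mean fluorescence intensity.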

HepG2 [11] = assay: Induction of apoptosis in human HepG2 cells assessed as early apoptotic cells at 3 uM after 72 hrs by Annexin-V-FITC/propidium iodide staining based flow cytometry (reference value: 3.7%); format: functional
HepG2 [12] = assay: Induction of apoptosis in human HepG2 cells assessed as nuclear fragmentation at 1.5 to 6 uM after 72 hrs by Giemsa staining based fluorescent microscopic method; format: functional, cell-based
In short: (§4)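 HepG2 cells were seeded at 4×10^3 cells/well in 6-well plates overnight, then treated at 1.5, 3 or 6 µM for 72 h. Cells were washed in PBS, fixed in cold methanol, stained with 6% Giemsa for 5 min, rinsed with water and dried. Morphology was examined microscopically at 200×, with apoptotic cells marked in representative fields.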

HepG2 [13] = assay: Induction of apoptosis in human HepG2 cells assessed as increase in intracellular calcium level by measuring mean fluorescence intensity at 4 uM after 72 hrs by Fluo-3AM dye based flow cytometry (reference value: 1992); format: functional; in short: as §3
HepG2 [14] = assay: Induction of apoptosis in human HepG2 cells assessed as disruption of mitochondrial membrane potential by measuring mean fluorescence intensity at 3 uM after 72 hrs by Rh123 staining based flow cytometry (reference value: 26410); format: functional
HepG2 [15] = assay: Induction of apoptosis in human HepG2 cells assessed as viable cells at 2 uM after 72 hrs by Annexin-V-FITC/propidium iodide staining based flow cytometry (reference value: 93.2%); format: functional; conditions: HepG2, 72 h, read-out: Activity
HepG2 [16] = assay: Induction of apoptosis in human HepG2 cells assessed as late apoptotic cells at 3 uM after 72 hrs by Annexin-V-FITC/propidium iodide staining based flow cytometry (reference value: 2.6%); format: functional
HepG2 [17] = assay: Induction of apoptosis in human HepG2 cells assessed as late apoptotic cells at 4 uM after 72 hrs by Annexin-V-FITC/propidium iodide staining based flow cytometry (reference value: 2.6%); format: functional
HepG2 [18] = assay: Induction of apoptosis in human HepG2 cells assessed as cell shrinkage at 1.5 uM after 72 hrs by Giemsa staining based fluorescent microscopic method; format: functional; in short: as §4
HepG2 [19] = assay: Potency index, ratio of cisplatin IC50 to compound IC50 for human HepG2 cells; format: functional; in short: as §1
HepG2 [20] = assay: Induction of apoptosis in human HepG2 cells assessed as increase in intracellular calcium level by measuring mean fluorescence intensity at 2 uM after 72 hrs by Fluo-3AM dye based flow cytometry (reference value: 1992); format: functional; in short: as §3
MDCK = assay: Antiproliferative activity against MDCK cells after 72 hrs by MTT assay; format: cell-based; conditions: Canis lupus familiaris; in short: as §2
HepG2 [21] = assay: Induction of apoptosis in human HepG2 cells assessed as nuclear condensation after 72 hrs by DAPI staining based fluorescent microscopic method; format: functional, cell-based
In short: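 HepG2 cells were plated at 4×10^3 cells/well in six-well plates and grown 12 h, then treated at 1.5, 3 or 6 µM for 72 h. Cells were washed in PBS, fixed in 4% paraformaldehyde and stained with 1 mg/mL DAPI for 1 min in the dark. Nuclei were viewed by fluorescence microscopy at 200×.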

HepG2 [22] = assay: Induction of apoptosis in human HepG2 cells assessed as chromatin margination at 1.5 uM after 72 hrs by Giemsa staining based fluorescent microscopic method; format: functional, cell-based; in short: as §4
HT-29 = assay: Potency index, ratio of cisplatin IC50 to compound IC50 for human HT-29 cells; format: functional; in short: as §1

C=C(C)[C@@H]1CC[C@]2(C(=O)OCc3nc(C)c(C)nc3C)CC[C@]3(C)[C@H](CC[C@@H]4[C@@]5(C)CC[C@H](OC(=O)[C@H](C)NC(=O)CNC)C(C)(C)[C@@H]5CC[C@]43C)[C@@H]12
Ratio IC50 (A549): 2
Activity (HepG2 [1]): 29.9%
Activity (HepG2 [2]): 1.2%
Ratio IC50 (HeLa [3]): 2
IC50 (HeLa [4]): 1.74 µM
IC50 (BGC-823): 1.79 µM
IC50 (HepG2 [5]): 3.09 µM
Flu intensity (HepG2 [6]): 3760
Activity (HepG2 [7]): 4.8%
Activity (HepG2 [8]): Dose-dependent effect
Activity (HepG2 [9]): 1.1%
Activity (HepG2 [10]): Dose-dependent effect
Activity (HepG2 [11]): 11.3%
Activity (HepG2 [12]): Active
Flu intensity (HepG2 [13]): 6353
Flu intensity (HepG2 [14]): 5411
viability at 2 µM (HepG2 [15]): 88%
Activity (HepG2 [16]): 6.5%
Activity (HepG2 [17]): 6.9%
Activity (HepG2 [18]): Active
Ratio IC50 (HepG2 [19]): 2
Flu intensity (HepG2 [20]): 2743
IC50 (MDCK): 10.8 µM
Activity (HepG2 [21]): Dose-dependent effect
Activity (HepG2 [22]): Active
Ratio IC50 (HT-29): 2
